Key:
Cavia porcellus [1] = species on record: Cavia porcellus; assay: Percent inhibition of the leukotriene E4 (LTE4)-induced contraction of guinea pig tracheal spirals at 10 uM concentration; NS means data was not statistically significant; conditions: Trachea
Cavia porcellus [2] = species on record: Cavia porcellus; assay: Percent inhibition of the leukotriene E4 (LTE4)-induced contraction of guinea pig tracheal spirals at 10 uM concentration; format: functional; conditions: Trachea
Outline: (§1)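 Guinea pig tracheal spirals were split into paired sections in 10 mL baths of modified Krebs at 37 °C, gassed with 95% O₂/5% CO₂, under 2 g resting tension. After 60 min equilibration (washes every 15 min), reproducible contractions to 8 nM LTD₄ or 8 nM LTE₄ were obtained. Compound was added for 10 min, then agonist challenge repeated; percent inhibition is relative to the vehicle-treated paired section.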

Cavia porcellus [3] = species on record: Cavia porcellus; assay: Percent inhibition of the leukotriene E4 (LTE4)-induced contraction of guinea pig tracheal spirals at 10 uM concentration; NS means data was not statistically significant.; format: functional; conditions: Trachea
Outline: as §1

Cavia porcellus [4] = species on record: Cavia porcellus; assay: Inhibition of the leukotriene D4 (LTD4)-induced contraction of guinea pig tracheal spirals at 10 uM concentration; format: functional; conditions: Trachea
Outline: as §1

Cavia porcellus [5] = species on record: Cavia porcellus; assay: Percent inhibition of the leukotriene D4 (LTD4)-induced contraction of guinea pig tracheal spirals at 3.3 uM concentration; format: functional; conditions: Trachea, in the assay text read “leukotriene E4 (LTE4)” for “leukotriene D4 (LTD4)”
Outline: as §1

Cavia porcellus [6] = species on record: Cavia porcellus; assay: Percent inhibition of the leukotriene D4 (LTD4)-induced contraction of guinea pig tracheal spirals at 4 uM concentration; format: functional; conditions: Trachea
Outline: as §1

Cavia porcellus [7] = assay: Compound (50 mg/kg, intraperitoneally) was tested in spontaneously breathing, conscious guinea pigs challenged with aerosolized LTD4 (60-min pretreatment); format: functional

Compound: CCCC(=O)N(Cc1ccc(C(=O)O)cc1OC)c1ccc(C(C)=O)c(O)c1
- inhibition (Cavia porcellus [1]): Not statistically significant

Compound: COc1cc(C(=O)O)ccc1COc1ccc(C(C)=O)c(O)c1C/C=C/c1ccccc1
- inhibition at 10 µM (Cavia porcellus [2]): 32%

Compound: CCCc1c(OCc2ccc(C(=O)O)cc2OC)ccc(C(C)=O)c1NC(=O)c1ccccc1
- inhibition (Cavia porcellus [3]): Not statistically significant

Compound: CCCc1c(OCCCCCC(=O)O)ccc(C(C)=O)c1O
- inhibition at 10 µM (Cavia porcellus [4]): 52%

Compound: CCCc1c(OCc2ccc(OCCCc3nnn[nH]3)cc2)ccc(C(C)=O)c1O
- inhibition at 10 µM (Cavia porcellus [4]): 56%

Compound: CCCc1c(OCCCCC(=O)O)ccc(C(C)=O)c1O
- inhibition at 10 µM (Cavia porcellus [4]): 18%

Compound: CCCc1c(OCc2ccc(C(=O)O)cc2OC)ccc(C(C)=O)c1OCc1ccc(OC)cc1
- inhibition at 10 µM (Cavia porcellus [2]): 25%

Compound: CCCc1c(O)cccc1OCc1ccc(C(=O)O)cc1OC
- inhibition (Cavia porcellus [3]): Not statistically significant

Compound: CCCc1c(OCc2ccc(C(=O)O)cc2OCCCn2cnnn2)ccc(C(C)=O)c1O
- inhibition at 3.3 µM (Cavia porcellus [5]): 87%

Compound: CCCCCCNc1cc(OCc2ccc(C(=O)O)cc2OC)ccc1C(C)=O
- inhibition at 10 µM (Cavia porcellus [4]): 11%

Compound: COc1cc(C(=O)O)ccc1CN(Cc1ccccc1)c1ccc(C(C)=O)c(O)c1
- inhibition at 10 µM (Cavia porcellus [2]): 36%

Compound: CCCc1c(OCc2ccc(/C=C/C(=O)O)c(OC)c2)ccc(C(C)=O)c1O
- inhibition at 4 µM (Cavia porcellus [6]): 66%

Compound: CC/N=C(/NCC)NCCCC[C@@H](NC(=O)[C@H](Cc1ccc(O)cc1)NC(=O)[C@H](CO)NC(=O)[C@@H](Cc1c[nH]c2ccccc12)NC(=O)[C@@H](Cc1ccc(Cl)cc1)NC(=O)[C@@H](Cc1ccc(Cl)cc1)NC(C)=O)C(=O)N[C@@H](CC(C)C)C(=O)N[C@@H](CCCN=C(N)N)C(=O)N1CCC[C@H]1C(=O)N[C@H](C)C(N)=O
- inhibition at 10 µM (Cavia porcellus [2]): 40%

Compound: CCCc1c(OCc2ccc(C(=O)O)cc2[N+](=O)[O-])ccc(C(C)=O)c1O
- inhibition at 10 µM (Cavia porcellus [4]): 93%
- inhibition at 4 µM (Cavia porcellus [6]): 57%

Compound: CCCc1c(OCc2ccc(C(=O)O)cc2OC)ccc(C(=O)NC)c1O
- Protection (Cavia porcellus [7]): 33%
- inhibition at 10 µM (Cavia porcellus [2]): 50%

Compound: CCCc1c(OCCCSCCC(=O)O)ccc(C(C)=O)c1O
- inhibition at 10 µM (Cavia porcellus [4]): 50%

Compound: CCCc1c(OCc2ccc(C(=O)NS(C)(=O)=O)cc2OC)ccc(C(C)=O)c1O
- inhibition at 3.3 µM (Cavia porcellus [5]): 37%
- inhibition at 10 µM (Cavia porcellus [4]): 97%

Compound: C/C=C\c1cc(=O)oc2c(CCC)c(OCc3ccc(C(=O)O)cc3OC)ccc12
- inhibition at 10 µM (Cavia porcellus [2]): 23%

Compound: CCCc1c(OCc2cccc(NS(C)(=O)=O)c2)ccc(C(C)=O)c1O
- inhibition at 10 µM (Cavia porcellus [4]): 26%

Compound: CCCc1c(OCc2ccccc2-c2nn[nH]n2)ccc(C(C)=O)c1O
- inhibition (Cavia porcellus [1]): Not statistically significant

Compound: CCCc1c(N(Cc2ccc(C(=O)O)cc2OC)C(=O)c2ccccc2)ccc(C(C)=O)c1O
- inhibition at 10 µM (Cavia porcellus [2]): 12%

Compound: CCCc1c(OCc2cccc(NC(=O)CCC(=O)O)c2)ccc(C(C)=O)c1O
- inhibition at 3.3 µM (Cavia porcellus [5]): 62%

Compound: CCCCCCOc1cc(OCc2ccc(C(=O)O)cc2OC)ccc1C(C)=O
- inhibition (Cavia porcellus [3]): Not statistically significant

Compound: C/C=C/c1cc(=O)oc2c(CCC)c(OCc3ccc(C(=O)O)cc3OC)ccc12
- inhibition at 10 µM (Cavia porcellus [2]): 21%

Compound: CCCc1c(OCc2ccc(C(=O)O)cc2OC)ccc2c1C(=O)c1ccccc1-2
- inhibition (Cavia porcellus [3]): Not statistically significant

Compound: COc1cc(C(=O)O)ccc1COc1ccc(C(C)=O)c(OCc2ccccc2)c1
- inhibition at 10 µM (Cavia porcellus [2]): 24%

Compound: CCCc1c(OCc2ccc(C(=O)O)cc2OC)cc2oc(-c3ccccc3)cc(=O)c2c1O
- inhibition (Cavia porcellus [3]): Not statistically significant

Compound: CCCc1c(OCc2ccc(C(=O)O)cc2)ccc(C(=O)C(F)(F)F)c1O
- inhibition at 10 µM (Cavia porcellus [4]): 36%

Compound: CCCc1c(OCc2ccc(/C=C/c3nn[nH]n3)cc2)ccc(C(C)=O)c1O
- inhibition at 10 µM (Cavia porcellus [4]): 44%

Compound: CCCc1c(OCCCCSCCC(=O)O)ccc(C(C)=O)c1O
- inhibition at 10 µM (Cavia porcellus [4]): 74%

Compound: CCCc1c(OC(c2ccccc2)c2ccc(C(=O)O)cc2)ccc(C(C)=O)c1O (stereo unspecified)
- inhibition at 10 µM (Cavia porcellus [4]): 16%

Compound: CCCc1c(NCc2ccc(C(=O)O)cc2OC)ccc(C(C)=O)c1O
- inhibition at 10 µM (Cavia porcellus [2]): 73%

Compound: CCCc1cc2c(cc1OCc1ccc(C(=O)O)cc1OC)C(=O)c1ccccc1-2
- inhibition (Cavia porcellus [3]): Not statistically significant

Compound: CCCc1c(OCc2ccc(C(=O)O)cc2OCC)ccc(C(C)=O)c1O
- inhibition at 10 µM (Cavia porcellus [4]): 83%

Compound: CCCc1c(N(Cc2ccc(C(=O)O)cc2OC)C(C)=O)ccc(C(C)=O)c1O
- inhibition (Cavia porcellus [1]): Not statistically significant

Compound: CCCc1c(OCc2ccc(C(=O)O)cc2OC)ccc(C(C)=O)c1NC(C)=O
- inhibition (Cavia porcellus [3]): Not statistically significant

Compound: CCCc1c(OCCCS(=O)(=O)CC(=O)O)ccc(C(C)=O)c1O
- inhibition at 10 µM (Cavia porcellus [4]): 34%

Compound: CCCc1c(OCc2cccc(N)c2)ccc(C(C)=O)c1O
- inhibition at 10 µM (Cavia porcellus [4]): 39%

Reference: ChEMBL document CHEMBL1124444, “Hydroxyacetophenone-derived antagonists of the peptidoleukotrienes” (1989)
